Experimental data reported in ChEMBL document CHEMBL5705897, “Characterization of WZ4003 and HTH-01-015 as selective inhibitors of the LKB1-tumour-suppressor-activated NUAK kinases” (Biochem J, 2014).
Activity calls are given as the source filed them. The calls are words filed in the database; no cut-off is given here.

Tests used:
[1] = target: Serine/threonine-protein kinase TBK1 (Homo sapiens) (UniProt Q9UHD2); experiment: Inhibition of recombinant human N-terminal GST-tagged TBK1 (1 to 729 residues) expressed in baculovirus infected Sf21 cells assessed as remaining activity at 1 uM using KKKKERLLDDRHDSGLDSMKDEE as substrate incubated for 30 mins in presence of [gamma-33P]ATP by filter binding method relative to control
Method in brief: (§1)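 Screened at the International Centre for Protein Kinase Profiling against a 140-kinase panel, with inhibitor at 0.1 or 1 μM; activity expressed as percentage of DMSO control reactions, mean of triplicate reactions.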

[2] = target: T1, NUAK family SNF1-like kinase 1 (Homo sapiens) (UniProt O60285); experiment: Inhibition of NUAK1 in HEK293 cells assessed as reduction in MYPT1 phosphorylation at Ser445 residue incubated for 16 hrs by immunoblot analysis; format: cell-based; settings: dose 3-10 µM
T1 sequence (whole entry): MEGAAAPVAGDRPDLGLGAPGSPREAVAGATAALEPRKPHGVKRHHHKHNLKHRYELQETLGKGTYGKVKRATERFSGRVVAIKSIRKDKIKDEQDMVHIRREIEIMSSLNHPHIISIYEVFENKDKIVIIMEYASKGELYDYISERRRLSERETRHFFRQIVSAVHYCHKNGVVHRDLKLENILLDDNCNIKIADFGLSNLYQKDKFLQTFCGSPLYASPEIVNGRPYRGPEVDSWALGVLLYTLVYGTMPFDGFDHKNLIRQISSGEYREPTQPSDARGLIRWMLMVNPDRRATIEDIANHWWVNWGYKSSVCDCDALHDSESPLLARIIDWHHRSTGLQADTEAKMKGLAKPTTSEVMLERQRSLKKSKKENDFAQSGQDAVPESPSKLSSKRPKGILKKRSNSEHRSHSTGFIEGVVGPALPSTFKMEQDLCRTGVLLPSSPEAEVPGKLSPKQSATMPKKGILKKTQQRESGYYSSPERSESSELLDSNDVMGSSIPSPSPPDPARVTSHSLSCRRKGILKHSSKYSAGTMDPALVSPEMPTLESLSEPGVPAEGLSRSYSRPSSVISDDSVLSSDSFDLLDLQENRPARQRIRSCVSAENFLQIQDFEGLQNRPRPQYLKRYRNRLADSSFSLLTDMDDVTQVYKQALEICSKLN
Method in brief: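 HEK-293 cells exposed to inhibitor or DMSO for 16 h; medium replaced by EDTA-PBS dissociation buffer with the same inhibitor concentration to induce detachment (gentle tapping, 70 g, 3 min); cells lysed at once; MYPT1 immunoprecipitated from 0.5 mg lysate, blotted for p-Ser445 and total MYPT1; repeated three times.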

[3] = tested on: Ribosomal protein S6 kinase beta-1 (Homo sapiens), P23443 [T412E]; experiment: Inhibition of recombinant human His6-tagged S6K1 T412E mutant (1 to 421 residues) expressed in baculovirus infected Sf21 cells assessed as remaining activity at 1 uM using KKRNRTLTV as substrate incubated for 30 mins in presence of [gamma-33P]ATP by filter binding method relative to control
Method in brief: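 Run within a 140-kinase specificity panel at the International Centre for Protein Kinase Profiling. Compounds were dissolved in DMSO and tested in vitro at 0.1 or 1 μM. Activity is expressed as percentage of kinase activity in DMSO control reactions, as the mean ± S.D. of triplicate reactions.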

[4] = target: Mitogen-activated protein kinase kinase kinase 11 (Homo sapiens) (UniProt Q16584); experiment: Inhibition of recombinant human N-terminal GST-tagged MLK3 (96 to 386 residues) expressed in baculovirus infected Sf21 cells assessed as remaining activity at 1 uM using MBP as substrate incubated for 30 mins in presence of [gamma-33P]ATP by filter binding method relative to control; method in brief: as §1
[5] = target: Ribosomal protein S6 kinase alpha-1 (Homo sapiens) (UniProt Q15418); experiment: Inhibition of recombinant human N-terminal His6-tagged RSK1 (1 to 735 residues) expressed in baculovirus infected Sf21 cells assessed as remaining activity at 1 uM using KKLNRTLSVA as substrate incubated for 30 mins in presence of [gamma-33P]ATP by filter binding method relative to control; method in brief: as §1
[6] = target: MAP kinase-activated protein kinase 2 (Homo sapiens) (UniProt P49137); experiment: Inhibition of recombinant human N-terminal GST/C-terminal Myc-tagged MAPKAPK2 (46 to 400 residues) expressed in Escherichia coli assessed as remaining activity at 1 uM using KKLNRTLSVA as substrate incubated for 30 mins in presence of [gamma-33P]ATP by filter binding method relative to control; method in brief: as §1
[7] = target: Serine/threonine-protein kinase D1 (Homo sapiens) (UniProt Q15139); experiment: Inhibition of recombinant human N-terminal His6-tagged PKD1 (2 to 912 residues) expressed in baculovirus infected Sf21 cells assessed as remaining activity at 1 uM using KKLNRTLSVA as substrate incubated for 30 mins in presence of [gamma-33P]ATP by filter binding method relative to control; method in brief: as §1
[8] = target: T1, NUAK family SNF1-like kinase 1 (Homo sapiens); experiment: Inhibition of NUAK1 (unknown origin) expressed in HEK293 cells assessed as reduction in MYPT1 phosphorylation at Ser445 residue at 30 uM incubated for 16 hrs by immunoblot analysis; format: cell-based
Method in brief: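 HEK-293 Flp/In T-Rex cells stably expressing HA–NUAK1 or HA–NUAK1[A195T] (doxycycline 0.1 μg/ml, 16–24 h to induce) treated with inhibitor 16 h, then detached in EDTA-PBS dissociation buffer containing the same inhibitor concentration, tapped and spun 70 g 3 min; lysed, endogenous MYPT1 immunoprecipitated from 0.5 mg lysate and immunoblotted for p-Ser445 and total MYPT1; three separate experiments.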

[9] = target: MAP kinase-interacting serine/threonine-protein kinase 2 (Homo sapiens) (UniProt Q9HBH9); experiment: Inhibition of recombinant human N-terminal GST/C-terminal His6-tagged MNK2alpha (2 to 465 residues) expressed in Escherichia coli assessed as remaining activity at 1 uM using eIF4E as substrate incubated for 30 mins in presence of [gamma-33P]ATP by filter binding method relative to control; method in brief: as §1
[10] = target: Mitogen-activated protein kinase kinase kinase kinase 2 (Homo sapiens) (UniProt Q12851); experiment: Inhibition of recombinant human N-terminal His6-tagged GCK (2 to 812 residues) expressed in baculovirus infected Sf21 cells assessed as remaining activity at 1 uM using MBP as substrate incubated for 30 mins in presence of [gamma-33P]ATP by filter binding method relative to control; method in brief: as §1
[11] = target: Dual specificity tyrosine-phosphorylation-regulated kinase 3 (Homo sapiens) (UniProt O43781); experiment: Inhibition of recombinant human N-terminal GST-tagged DYRK3 (1 to 588 residues) expressed in Escherichia coli assessed as remaining activity at 1 uM using KKISGRLSPIMTEQ as substrate incubated for 30 mins in presence of [gamma-33P]ATP by filter binding method relative to control; method in brief: as §1
[12] = tested on: MEF; experiment: Antiproliferative activity against NUAK1+/+ MEF cells assessed as reduction in cell viability at 10 uM after 5 days by CellTiter 96 non-radioactive cell proliferation assay; format: functional, cell-based; settings: Mus musculus, time 5.0 day
Method in brief: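 Colorimetric CellTiter 96 AQueous proliferation assay in 96-well format; 2000 cells/well seeded for U2OS, 3000 cells/well for MEFs; grown 5 days with or without 10 μM inhibitor; run in triplicate. Inhibitors dissolved in DMSO, final DMSO in medium ≤1%. MEFs cultured in DMEM/10% FBS, glutamine, non-essential amino acids, sodium pyruvate.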

Ribosomal protein S6 kinase alpha-1 (Homo sapiens), sequence (Q15418 whole entry, the tested form may be a part): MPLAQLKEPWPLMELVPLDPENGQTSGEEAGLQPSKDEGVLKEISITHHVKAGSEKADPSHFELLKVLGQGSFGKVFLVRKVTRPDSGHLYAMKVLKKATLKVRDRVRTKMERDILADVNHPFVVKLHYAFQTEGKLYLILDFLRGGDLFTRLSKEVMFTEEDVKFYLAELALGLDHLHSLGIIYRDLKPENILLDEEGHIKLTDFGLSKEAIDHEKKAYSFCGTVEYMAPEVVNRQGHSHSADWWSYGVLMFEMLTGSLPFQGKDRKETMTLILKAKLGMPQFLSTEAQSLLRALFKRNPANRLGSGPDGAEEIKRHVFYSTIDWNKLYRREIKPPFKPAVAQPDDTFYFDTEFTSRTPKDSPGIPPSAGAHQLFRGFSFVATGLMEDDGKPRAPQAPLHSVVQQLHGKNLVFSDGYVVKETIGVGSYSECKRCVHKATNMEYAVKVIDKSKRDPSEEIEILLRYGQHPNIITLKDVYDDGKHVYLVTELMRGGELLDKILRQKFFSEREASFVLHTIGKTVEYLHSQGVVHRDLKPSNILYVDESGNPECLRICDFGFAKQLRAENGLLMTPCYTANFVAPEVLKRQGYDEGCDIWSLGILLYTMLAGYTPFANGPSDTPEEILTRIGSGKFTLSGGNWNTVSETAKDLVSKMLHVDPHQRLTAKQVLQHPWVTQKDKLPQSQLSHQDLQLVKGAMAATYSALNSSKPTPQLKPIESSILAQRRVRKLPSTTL
Ribosomal protein S6 kinase beta-1 (Homo sapiens), P23443 [T412E], sequence (P23443 whole entry T412E, looked up, the tested form may be a part): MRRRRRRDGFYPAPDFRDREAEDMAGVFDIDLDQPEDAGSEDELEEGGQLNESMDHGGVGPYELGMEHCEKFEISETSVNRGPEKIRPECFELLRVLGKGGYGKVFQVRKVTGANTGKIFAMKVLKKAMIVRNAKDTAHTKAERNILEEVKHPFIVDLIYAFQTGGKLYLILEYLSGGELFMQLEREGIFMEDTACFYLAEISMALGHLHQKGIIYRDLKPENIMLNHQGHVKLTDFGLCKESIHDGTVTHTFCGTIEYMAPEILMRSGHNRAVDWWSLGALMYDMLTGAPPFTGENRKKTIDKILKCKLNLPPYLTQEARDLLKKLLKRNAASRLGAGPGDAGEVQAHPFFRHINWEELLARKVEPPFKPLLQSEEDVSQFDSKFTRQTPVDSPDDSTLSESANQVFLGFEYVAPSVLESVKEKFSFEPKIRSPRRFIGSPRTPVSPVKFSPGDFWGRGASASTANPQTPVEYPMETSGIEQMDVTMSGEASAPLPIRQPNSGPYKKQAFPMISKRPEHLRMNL
MAP kinase-activated protein kinase 2 (Homo sapiens), sequence (P49137 whole entry, looked up, the tested form may be a part): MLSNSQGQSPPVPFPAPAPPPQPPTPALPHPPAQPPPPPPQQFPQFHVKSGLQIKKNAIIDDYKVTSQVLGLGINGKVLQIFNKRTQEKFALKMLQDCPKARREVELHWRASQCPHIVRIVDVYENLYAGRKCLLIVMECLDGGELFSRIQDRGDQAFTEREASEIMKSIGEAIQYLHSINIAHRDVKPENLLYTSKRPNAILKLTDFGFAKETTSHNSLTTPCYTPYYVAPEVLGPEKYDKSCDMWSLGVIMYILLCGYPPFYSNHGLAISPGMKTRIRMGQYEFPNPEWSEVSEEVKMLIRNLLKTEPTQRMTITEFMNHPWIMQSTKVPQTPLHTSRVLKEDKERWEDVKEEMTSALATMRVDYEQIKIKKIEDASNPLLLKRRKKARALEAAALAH
Serine/threonine-protein kinase D1 (Homo sapiens), sequence (Q15139 whole entry, the tested form may be a part): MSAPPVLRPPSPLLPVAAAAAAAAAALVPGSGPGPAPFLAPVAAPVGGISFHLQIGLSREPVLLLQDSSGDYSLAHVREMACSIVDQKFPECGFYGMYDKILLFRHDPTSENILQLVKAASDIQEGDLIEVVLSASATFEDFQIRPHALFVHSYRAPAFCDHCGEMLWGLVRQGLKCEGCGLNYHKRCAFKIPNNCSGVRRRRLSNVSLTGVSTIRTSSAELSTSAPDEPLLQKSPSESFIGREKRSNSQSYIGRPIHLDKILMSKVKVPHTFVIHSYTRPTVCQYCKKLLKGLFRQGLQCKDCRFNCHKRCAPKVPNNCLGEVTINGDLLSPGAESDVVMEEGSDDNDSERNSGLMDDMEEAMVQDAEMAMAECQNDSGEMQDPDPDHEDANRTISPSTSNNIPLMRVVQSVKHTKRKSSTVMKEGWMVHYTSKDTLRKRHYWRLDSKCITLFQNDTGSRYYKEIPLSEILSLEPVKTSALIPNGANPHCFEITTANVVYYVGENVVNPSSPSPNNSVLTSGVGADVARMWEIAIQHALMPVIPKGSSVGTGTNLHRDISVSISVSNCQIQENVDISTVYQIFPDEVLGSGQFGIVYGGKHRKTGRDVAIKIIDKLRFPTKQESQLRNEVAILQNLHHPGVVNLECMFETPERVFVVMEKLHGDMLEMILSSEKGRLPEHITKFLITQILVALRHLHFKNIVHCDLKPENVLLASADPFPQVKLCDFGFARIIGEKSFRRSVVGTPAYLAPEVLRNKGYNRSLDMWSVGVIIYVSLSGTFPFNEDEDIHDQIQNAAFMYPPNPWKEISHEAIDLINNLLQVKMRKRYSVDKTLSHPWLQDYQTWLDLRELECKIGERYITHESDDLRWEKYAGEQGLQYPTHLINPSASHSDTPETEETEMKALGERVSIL
MAP kinase-interacting serine/threonine-protein kinase 2 (Homo sapiens), sequence (Q9HBH9 whole entry, looked up, the tested form may be a part): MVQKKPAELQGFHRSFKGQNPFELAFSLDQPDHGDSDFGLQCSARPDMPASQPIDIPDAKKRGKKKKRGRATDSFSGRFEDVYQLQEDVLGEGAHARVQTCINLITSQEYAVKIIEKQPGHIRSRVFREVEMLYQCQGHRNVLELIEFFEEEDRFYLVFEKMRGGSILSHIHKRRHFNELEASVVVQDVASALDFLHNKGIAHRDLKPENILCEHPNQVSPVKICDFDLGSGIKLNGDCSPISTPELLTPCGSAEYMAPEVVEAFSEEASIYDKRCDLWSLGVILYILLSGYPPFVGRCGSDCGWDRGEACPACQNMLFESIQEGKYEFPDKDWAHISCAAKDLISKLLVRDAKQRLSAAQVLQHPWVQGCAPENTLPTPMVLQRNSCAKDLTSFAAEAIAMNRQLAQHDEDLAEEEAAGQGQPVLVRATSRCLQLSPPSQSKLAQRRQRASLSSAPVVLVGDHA
Serine/threonine-protein kinase TBK1 (Homo sapiens), sequence (Q9UHD2 whole entry, the tested form may be a part): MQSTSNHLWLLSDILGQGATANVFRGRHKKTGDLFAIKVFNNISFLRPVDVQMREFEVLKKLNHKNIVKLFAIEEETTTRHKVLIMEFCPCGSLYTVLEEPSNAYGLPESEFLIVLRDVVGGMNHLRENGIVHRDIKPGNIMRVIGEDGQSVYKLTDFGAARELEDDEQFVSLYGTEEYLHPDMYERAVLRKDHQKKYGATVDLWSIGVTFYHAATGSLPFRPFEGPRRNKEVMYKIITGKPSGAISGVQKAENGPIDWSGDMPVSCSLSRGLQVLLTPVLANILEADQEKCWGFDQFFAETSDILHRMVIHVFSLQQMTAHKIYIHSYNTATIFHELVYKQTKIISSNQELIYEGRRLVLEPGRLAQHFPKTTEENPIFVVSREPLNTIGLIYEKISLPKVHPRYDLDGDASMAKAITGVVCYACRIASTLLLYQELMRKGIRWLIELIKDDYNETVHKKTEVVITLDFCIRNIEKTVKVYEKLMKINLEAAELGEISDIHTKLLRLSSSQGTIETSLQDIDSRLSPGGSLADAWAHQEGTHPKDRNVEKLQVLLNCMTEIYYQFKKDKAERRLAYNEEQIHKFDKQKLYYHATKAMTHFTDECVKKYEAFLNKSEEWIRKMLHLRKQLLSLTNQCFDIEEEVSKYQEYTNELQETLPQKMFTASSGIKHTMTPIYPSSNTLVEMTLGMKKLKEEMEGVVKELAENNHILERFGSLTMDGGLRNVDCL
Mitogen-activated protein kinase kinase kinase 11 (Homo sapiens), sequence (Q16584 whole entry, looked up, the tested form may be a part): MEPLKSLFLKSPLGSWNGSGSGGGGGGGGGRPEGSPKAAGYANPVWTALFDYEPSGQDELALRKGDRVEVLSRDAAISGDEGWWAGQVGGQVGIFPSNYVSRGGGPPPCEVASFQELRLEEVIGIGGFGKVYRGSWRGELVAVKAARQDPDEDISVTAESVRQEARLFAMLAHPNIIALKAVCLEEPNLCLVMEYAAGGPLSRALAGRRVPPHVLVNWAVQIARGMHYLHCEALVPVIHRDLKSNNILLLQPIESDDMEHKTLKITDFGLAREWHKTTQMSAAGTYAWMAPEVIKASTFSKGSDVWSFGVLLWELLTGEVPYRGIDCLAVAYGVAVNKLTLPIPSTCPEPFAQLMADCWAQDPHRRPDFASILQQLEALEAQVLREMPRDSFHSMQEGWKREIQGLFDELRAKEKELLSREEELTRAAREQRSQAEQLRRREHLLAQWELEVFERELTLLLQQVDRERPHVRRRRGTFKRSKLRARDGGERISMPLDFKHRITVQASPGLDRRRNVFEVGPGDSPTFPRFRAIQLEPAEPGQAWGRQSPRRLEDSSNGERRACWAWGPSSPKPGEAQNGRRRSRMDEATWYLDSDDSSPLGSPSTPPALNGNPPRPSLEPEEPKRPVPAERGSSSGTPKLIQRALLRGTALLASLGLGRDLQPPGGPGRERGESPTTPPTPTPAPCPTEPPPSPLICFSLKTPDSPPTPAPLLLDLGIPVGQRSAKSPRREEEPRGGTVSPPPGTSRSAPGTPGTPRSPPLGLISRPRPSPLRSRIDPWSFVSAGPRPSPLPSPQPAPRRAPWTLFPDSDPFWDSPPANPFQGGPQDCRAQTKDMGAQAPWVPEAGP

`CCC(=O)Nc1cccc(Oc2nc(Nc3ccc(N4CCN(C)CC4)cc3OC)ncc2Cl)c1` was tested, and the Activity [1] was 84%, the inhibition [2] was “Dose-Dependent Effect” and the Activity [3] was 83%. The Activity [4] was 73%, the Activity [5] was 67% and the Activity [6] was 82%. The Activity [7] was 57%, the inhibition [8] was “Active” and the Activity [9] was 84%. For the same molecule, the Activity [10] was 96%, the Activity [11] was 71% and the inhibition [12] was “Active”.
